Source: PubChem BioAssay (several laboratories)
Shown are actives, neighbours in structure and some others; about 5.7% of the full set was active somewhere.
Beta apoptosis – inhibitors of cytokine-induced beta cell apoptosis, primary screen, luminescence; protection from apoptosis, % (concentration not given with the values); INS-1E cytokine-induced death, ATP luminescence, 48 h; percent of positive-control rescue, neutral wells zero; hit rate 0.8% among 300,000;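 active = Every replicate reaches about 75%, or at least half do and their mean reaches it too, limit read from the data; inconclusive = At least half of replicates reach the limit but their mean does not; inactive = Under half of replicates reach the limit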;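 also: higher means more ATP so stronger rescue from cytokine killing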
Mdm2-MdmX inh – inhibitors of human Mdm2-MdmX association, primary screen, cell-based, luminescence, split luciferase, SaOS-2, uHTS; Protein Mdm4 (Homo sapiens) + E3 ubiquitin-protein ligase Mdm2 (Homo sapiens), …; SaOS-2 split-luciferase Mdm2/MdmX complementation; inhibition, % at 8 µM; hit rate 3% among 330,000; AID 485346, 2010;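 active = inhibition of at least 50% at 8 µM in the primary screen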
Target sequence (O15151 whole entry, looked up): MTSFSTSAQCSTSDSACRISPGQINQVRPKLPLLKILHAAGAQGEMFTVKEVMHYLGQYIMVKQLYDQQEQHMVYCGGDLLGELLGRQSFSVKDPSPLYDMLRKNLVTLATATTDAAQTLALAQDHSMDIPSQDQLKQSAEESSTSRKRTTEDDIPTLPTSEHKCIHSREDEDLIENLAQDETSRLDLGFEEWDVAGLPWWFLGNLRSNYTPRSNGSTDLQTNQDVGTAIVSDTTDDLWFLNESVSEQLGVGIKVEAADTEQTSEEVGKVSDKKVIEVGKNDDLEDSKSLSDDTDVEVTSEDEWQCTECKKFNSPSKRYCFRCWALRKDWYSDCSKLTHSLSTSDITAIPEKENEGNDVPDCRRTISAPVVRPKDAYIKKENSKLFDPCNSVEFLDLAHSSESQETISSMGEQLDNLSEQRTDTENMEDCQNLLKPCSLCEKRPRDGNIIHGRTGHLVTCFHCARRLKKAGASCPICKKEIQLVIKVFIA
Target sequence (Q00987 whole entry, looked up): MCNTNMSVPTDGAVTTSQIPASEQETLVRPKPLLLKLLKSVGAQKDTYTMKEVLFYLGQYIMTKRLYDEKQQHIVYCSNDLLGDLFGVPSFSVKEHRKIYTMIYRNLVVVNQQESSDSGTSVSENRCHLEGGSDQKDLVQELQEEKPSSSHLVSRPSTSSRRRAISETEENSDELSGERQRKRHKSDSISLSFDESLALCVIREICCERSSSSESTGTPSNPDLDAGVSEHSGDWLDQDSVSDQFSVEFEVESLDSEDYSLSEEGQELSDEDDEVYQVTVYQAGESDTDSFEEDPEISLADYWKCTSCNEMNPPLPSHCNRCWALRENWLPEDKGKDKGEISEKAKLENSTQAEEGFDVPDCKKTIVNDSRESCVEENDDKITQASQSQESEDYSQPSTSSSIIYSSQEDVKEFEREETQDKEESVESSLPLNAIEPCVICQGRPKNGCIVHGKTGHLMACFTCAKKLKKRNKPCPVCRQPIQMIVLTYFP
Calb FLC – C. albicans growth inhibition with fluconazole, primary screen, CaCi-2 strain, Alamar Blue fluorescence. growth inhibition, % (test concentration not listed). hit rate 0.57% among 300,000. C. albicans CaCi-2 (fluconazole-resistant clinical isolate) + fluconazole, 48 h;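 active = growth inhibition above about 58% in most replicates, limit read from the data, passing the limit was not always enough; inconclusive = exactly half the replicates above a set limit; inactive = most replicates below a set limit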;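 also: all wells also contain fluconazole at 8 µg/ml as a sub-toxic cotreatment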
CSC inhib – cancer stem cell viability inhibitors, primary screen, luminescence. cancer stem cell-like cells viability. inhibition, % at 7.5 µM. hit rate 1.1% among 300,000. AID 2717, 2010; in the data active = inhibition above about 75%; inconclusive = no clear call, values can overlap the other calls; tested in HMLE shEcad cells
SKKanGAS inh – S. pyogenes SKKanGAS growth inhibitors in kanamycin, primary screen, streptokinase expression inhibitor project, SKKanGAS strain, BacTiter-Glo luminescence; 6 h; inhibition, % at 7.5 µM; hit rate 1.3% among 300,000; AID 1662, 2009;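 active = mean replicate score, as percent of positive control median, at least 50; inconclusive = mean below 50 but one replicate at or above 50; inactive = mean and every replicate below 50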;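 also: strain carries kanamycin resistance gene driven by streptokinase promoter and grows in 40 µg/ml kanamycin; loss of luminescence reflects streptokinase promoter inhibition or plain growth inhibition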
T cruzi inh – inhibitors of intracellular T. cruzi growth, primary screen, luminescence, NIH3T3 host cells; T. cruzi beta-gal in NIH3T3, 90 h; inhibition, % (no concentration beside the values); hit rate 1.4% among 300,000; AID 1885, 2009;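 active = mean inhibition across valid replicates above about 55%, limit read from the data; inconclusive = mean below that limit but half or more replicates reach it; inactive = mean below it, under half of replicates reach it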;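 also: signal also drops with host cell toxicity which is not excluded here; higher percent means less beta-gal luminescence so fewer parasites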
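Test system: β-gal T. cruzi (Tulahuen C4) inside NIH/3T3 cells / Quantity: 5,000 cells/well / Measured by: luminescence from GalScreen with 0.05% NP40, read after 60 min / Medium: DMEM plus 2% FBS / Measure: parasite load inhibition, % / Reagent: Tulahuen C4 trypomastigotes, 5000/well / Schedule: co-culture of at least 90 h after 3 h attachment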
Mdm2 MdmX conf – Mdm2-MdmX complex disruptors, retested hits, confirmation, luminescence, single concentration; shares compounds with Mdm2-MdmX inh; Mdm2-MdmX binding, luminescent assay; inhibition, % at 8 µM; hit rate 55% among 10,000; in the data active = inhibition above about 40%
FLuc counter – full-length luciferase signal inhibition, confirmation, counter-screen for Mdm2/MdmX interaction inhibitor project, cell-based, single concentration, SaOS-2; shares compounds with Mdm2-MdmX inh; SaOS-2 full-length luciferase counterscreen, luminescence; inhibition, % at 8 µM; hit rate 77% among 6,200;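 active = mean inhibition at 8 µM reaching about 37%, which flags the compound as non-specific, limit read from the data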;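 also: p53-null SaOS-2 cells with luciferase driven by a doxycycline-inducible promoter; compound on cells about two nights before reading with doxycycline added after day one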
Of the large screens only hits and unclear results are named; the others gave an inactive call (follow-up assays come after a bar, where shown).

COc1cc(C(=O)NC(=S)N(CCc2ccccc2)CCc2ccccc2)cc(OC)c1OC	Mdm2-MdmX inh 51.8, Calb FLC 92.8, SKKanGAS inh 90.0 (no result: Beta apoptosis) | Mdm2 MdmX conf 52.5 | FLuc counter 50.0
O=C1C=C(c2ccc(-c3ccccc3)cc2)C[C@@H](c2ccc(Cl)cc2)C1	none (no result: Calb FLC, SKKanGAS inh, T cruzi inh)
CCc1ccc(-c2nc(CN3CCC(C(=O)N4CCN(c5ccccc5)CC4)CC3)c(C)o2)cc1	Mdm2-MdmX inh 53, Calb FLC inconclusive | Mdm2 MdmX conf 40 | FLuc counter 86
N#Cc1cccc(NC(=O)COC(=O)c2ccc[n+]([O-])c2)c1	none (no result: Calb FLC, SKKanGAS inh, T cruzi inh)
COc1ccc(N/N=C(\C=N\O)C(=O)c2ccc(OC)cc2)cc1	Mdm2-MdmX inh 56 | Mdm2 MdmX conf 56 | FLuc counter 60
Cn1nnnc1Sc1ncnc2scc(-c3ccc(C(F)(F)F)cc3)c12	Mdm2-MdmX inh 98, CSC inhib 94 (no result: Calb FLC, SKKanGAS inh, T cruzi inh) | Mdm2 MdmX conf 99 | FLuc counter 50
CCn1nc(NS(=O)(=O)c2ccc(NC(C)=O)cc2)c2cc3cc(C)ccc3nc21	none (no result: Beta apoptosis)
Cc1cc(NC(=O)c2cc(-c3ccccc3C)nc3ccccc23)no1	none
O=C1N(c2ccccc2)C(c2ccccc2)C12CCCCC2 (stereo not drawn)	none (no result: Beta apoptosis, Calb FLC, CSC inhib, SKKanGAS inh, T cruzi inh)
CC(=O)Nc1nnc(SCC(=O)N2CCc3ccccc32)s1	none
CN(C)CCCN(C(=O)c1ccc(S(=O)(=O)N2CCCCC2)cc1)c1nc2cc3c(cc2s1)OCO3	none
CCOC(=O)Cn1c(-c2nonc2NC(=O)c2ccccc2F)nc2ccccc21	Mdm2-MdmX inh 91 | Mdm2 MdmX conf 93 | FLuc counter inactive
Cc1nnc(NC(=O)CSc2nc(C(C)C)nc3ccccc23)s1	Mdm2-MdmX inh 76 | Mdm2 MdmX conf 63 | FLuc counter 44
O=C(CCl)Nc1cc(-c2ccccc2)nn1-c1ccccc1	Mdm2-MdmX inh 84 | Mdm2 MdmX conf 62 | FLuc counter inactive
O=C(Cn1nc(-c2cccc([N+](=O)[O-])c2)c2ccccc2c1=O)NCC1CCCO1 (stereo not drawn)	none (no result: Beta apoptosis)
COc1ccccc1NC(=S)N(Cc1ccccc1)Cc1cccnc1	none
OCCOCCn1c(C2CCCN2c2nc(-c3ccc(F)cc3)cs2)nc2cc(Cl)c(Cl)cc21 (stereo not drawn)	none
O=C1c2cccc3cc([N+](=O)[O-])cc(c23)C(=O)N1c1nncs1	none
CC(=O)n1cc(N(C(=O)CCl)c2ccc(C)cc2)c2ccccc21	Mdm2-MdmX inh 98.7 | Mdm2 MdmX conf 100.1 | FLuc counter 52.4
Cc1cccc(NC(=O)c2cc(-c3ccc(C)s3)nc3ccccc23)n1	Mdm2-MdmX inh 73.4 | Mdm2 MdmX conf 59.0 | FLuc counter 83.3
COc1ccc(-c2csc(/C(C#N)=C\c3ccc(OC)c([N+](=O)[O-])c3)n2)cc1	Mdm2-MdmX inh 54 | Mdm2 MdmX conf inactive
O=C(NC(NC(=S)Nc1c(Cl)cccc1Cl)C(Cl)(Cl)Cl)c1cccc([N+](=O)[O-])c1 (stereo not drawn)	Mdm2-MdmX inh 58, T cruzi inh 59 | Mdm2 MdmX conf 50 | FLuc counter 76
COC(=O)c1ccc(/C=C2\SC(=S)N(CCCC(=O)NCCCN3CCOCC3)C2=O)cc1	none
CCC(=O)c1ccc(OCC(=O)OCC(=O)c2cc(C)n(C)c2C)cc1	none
CCC(=O)NC(c1ccc(OC)cc1)c1cc(Cl)c2cccnc2c1O (stereo not drawn)	Beta apoptosis 96, Mdm2-MdmX inh 79, Calb FLC 104, CSC inhib 119, T cruzi inh inconclusive | Mdm2 MdmX conf 81 | FLuc counter inactive
Cc1[nH]n(-c2ccccc2)c(=O)c1N=Nc1c(O)cc(S(=O)(=O)N(C)C)c2ccccc12	Beta apoptosis 111, Mdm2-MdmX inh 82, SKKanGAS inh 85 | Mdm2 MdmX conf 80 | FLuc counter 57
COc1ccc(S(=O)(=O)N2CCCC2CNC(=O)c2cccc(OC)c2)cc1 (stereo not drawn)	none
O=c1[nH][nH]c(-c2ccccc2O)c1C(C[N+](=O)[O-])c1ccc(Br)cc1 (stereo not drawn)	Mdm2-MdmX inh 53.8 | Mdm2 MdmX conf inactive
COc1ccccc1OCC(=O)NNC(=O)c1ccc2c(=O)n3c(nc2c1)CCC3	none
O=C(Nc1ccc(N2CCN(C(=O)c3cccs3)CC2)cc1)c1ccc([N+](=O)[O-])o1	Mdm2-MdmX inh 72.0, Calb FLC inconclusive, CSC inhib 100.0 | Mdm2 MdmX conf 80.0 | FLuc counter 38.6
Cc1ccc2[nH]c(=O)c(COC(=O)c3cccs3)cc2c1	Mdm2-MdmX inh 51 (no result: CSC inhib) | Mdm2 MdmX conf inactive
O=C(c1ccccc1F)N1CCN(C(=O)C(c2ccccc2)c2ccccc2)CC1	none
CN(c1nc2ccccc2nc1Cl)S(=O)(=O)c1ccccc1	none
COc1cc(NC(=O)Nc2ccc3c(c2)OCO3)cc(OC)c1OC	none
CC1CCc2c(sc3nc(C(C)(C)C)nc(N4CCN(C(=O)CCl)CC4)c23)C1 (stereo not drawn)	Beta apoptosis 98, Mdm2-MdmX inh 98, SKKanGAS inh 70 | Mdm2 MdmX conf inactive | FLuc counter inactive
O=C(COc1ccc2c(c1)OCO2)Nc1ccc(Cl)cn1	none
Cc1ccc(N(C)S(=O)(=O)c2cccc(C(=O)OCC(=O)c3c(N)n(C)c(=O)n(C)c3=O)c2)cc1	none (no result: Calb FLC, SKKanGAS inh, T cruzi inh)
COc1cccc(/C=N/n2c(N)c(S(=O)(=O)c3cccs3)c3nc4ccccc4nc32)c1	Calb FLC inconclusive
CC(OC(=O)c1ccc(Cl)nc1)C(=O)N1CCc2ccccc21 (stereo not drawn)	none
CCOc1ccc2nc(N/C(N)=N/C(=S)Nc3ccc(C)c(C)c3)nc(C)c2c1	T cruzi inh inconclusive
O=C1c2ccccc2-c2n[nH]c(=O)c3ccc(N4CCCCC4)c1c23	Mdm2-MdmX inh 52 | Mdm2 MdmX conf inactive
O=C(CN1CCN(c2ccccc2F)CC1)N1CCc2ccccc21	none
COc1ccccc1-n1cnc2cc(NCc3cccs3)ccc21	Mdm2-MdmX inh 50.6 | Mdm2 MdmX conf 55.5 | FLuc counter 80.1
